The results in this text go back to ChEMBL document CHEMBL1782040, “Exceptionally fast uptake and metabolism of cyanidin 3-glucoside by rat kidneys and liver” (J Nat Prod, 2011).

Data set [1] relates to Plasma. As to the kind of experiment: Drug uptake in Wistar rat plasma assessed as peonidin 3-glucoside level at 0.67 umol, iv after 0.25 mins by mass spectrometry analysis. The data set is classed as ADME, organism-based. The settings on record: in vivo, 15 s. The method, boiled down:
(§1)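 Fasted, anaesthetized rats received the anthocyanin in saline as a 0.67 μmol iliac-vein bolus (76 μM in plasma). They were sacrificed at 15 s, 1, 5 or 15 min, and plasma, kidneys, liver, urine and bile were collected. Anthocyanins were methanol-extracted, SPE-cleaned and quantified by MS (tandem MS for trace metabolites), then corrected for recovery measured on spiked blood, homogenates and urine. Amounts assume 8.8 mL plasma, 2.4 g kidney and 7.0 g liver, with urine and bile volumes measured.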

For data set [2], the system named is Plasma. Description: Drug uptake in Wistar rat plasma assessed as peonidin 3-glucoside level at 0.67 umol, iv after 1 min by mass spectrometry analysis. The data set is classed as ADME, organism-based. The note with it: in vivo. The method, boiled down:
as §1

In data set [3] the test system is Plasma. As to the kind of experiment: Drug uptake in Wistar rat plasma assessed as peonidin 3-glucoside level at 0.67 umol, iv after 15 mins by mass spectrometry analysis. In kind it is ADME, organism-based. The note with it: in vivo, 0.25 h. The method, boiled down:
as §1

In data set [4] the test system is Kidney. Description: Drug uptake in Wistar rat kidney assessed as peonidin 3-glucoside level by assuming kidney mass was 2.4 gram at 0.67 umol, iv after 0.25 mins by mass spectrometry analysis. In kind it is ADME, organism-based. The note with it: in vivo, 15 s. An outline of the steps:
(§2)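 Cyanidin 3-glucoside in saline was given as one iliac-vein injection (0.67 μmol) to fasting, anaesthetized rats, which were killed at 15 s, 1, 5 or 15 min. Kidneys were homogenized, extracted in methanol, cleaned up by SPE and analysed by LC-MS/MS.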

The test system of data set [5] is Kidney. As to the kind of experiment: Drug uptake in Wistar rat kidney assessed as peonidin 3-glucoside level at 0.67 umol, iv after 0.25 mins by mass spectrometry analysis. The data set is classed as ADME, organism-based. The settings on record: in vivo, 15 s, read-out: Drug uptake. An outline of the steps:
as §2

Data set [6] has as its system Kidney. As to the kind of experiment: Drug uptake in Wistar rat kidney assessed as peonidin 3-glucoside level by assuming kidney mass was 2.4 gram at 0.67 umol, iv after 1 min by mass spectrometry analysis. In kind it is ADME, organism-based. The note with it: in vivo. An outline of the steps: as §2
Data set [7] concerns Kidney. As to the kind of experiment: Drug uptake in Wistar rat kidney assessed as peonidin 3-glucoside level at 0.67 umol, iv after 1 min by mass spectrometry analysis. In kind it is ADME, organism-based. The note with it: in vivo, read-out: Drug uptake. The method, boiled down:
as §2

In data set [8] the test system is Kidney. Description: Drug uptake in Wistar rat kidney assessed as peonidin 3-glucoside level by assuming kidney mass was 2.4 gram at 0.67 umol, iv after 5 mins by mass spectrometry analysis. The settings on record: in vivo. In kind it is ADME, organism-based. The method, boiled down: as §2
The subject of data set [9] is Kidney. Description: Drug uptake in Wistar rat kidney assessed as peonidin 3-glucoside level at 0.67 umol, iv after 5 mins by mass spectrometry analysis. The data set is classed as ADME, organism-based. The settings on record: in vivo, read-out: Drug uptake. The method, boiled down:
as §2

In data set [10] the test system is Kidney. Description: Drug uptake in Wistar rat kidney assessed as peonidin 3-glucoside level by assuming kidney mass was 2.4 gram at 0.67 umol, iv after 15 mins by mass spectrometry analysis. The data set is classed as ADME, organism-based. The settings on record: in vivo, 0.25 h. The method, boiled down: as §2
Data set [11] deals with Kidney. As to the kind of experiment: Drug uptake in Wistar rat kidney assessed as peonidin 3-glucoside level at 0.67 umol, iv after 15 mins by mass spectrometry analysis. The data set is classed as ADME, organism-based. The note with it: in vivo, 0.25 h, read-out: Drug uptake. An outline of the steps: as §2
In data set [12] the test system is Liver. Description: Drug uptake in Wistar rat liver assessed as peonidin 3-glucoside level by assuming liver mass was 7 grams at 0.67 umol, iv after 0.25 mins by mass spectrometry analysis. The data set is classed as ADME, organism-based. The note with it: in vivo, 15 s. The method, boiled down:
(§3)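 Fasting, anaesthetized rats received cyanidin 3-glucoside in saline into the iliac vein (0.67 μmol) and were killed at 15 s, 1, 5 or 15 min. Liver homogenates were methanol-extracted, cleaned up by SPE and quantified by LC-MS/MS.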

The subject of data set [13] is Liver. As to the kind of experiment: Drug uptake in Wistar rat liver assessed as peonidin 3-glucoside level at 0.67 umol, iv after 0.25 mins by mass spectrometry analysis. The data set is classed as ADME, organism-based. The settings on record: in vivo, 15 s. The method, boiled down: as §3
Data set [14] relates to Liver. As to the kind of experiment: Drug uptake in Wistar rat liver assessed as peonidin 3-glucoside level by assuming liver mass was 7 grams at 0.67 umol, iv after 1 min by mass spectrometry analysis. The data set is classed as ADME, organism-based. The note with it: in vivo. An outline of the steps:
as §3

Data set [15] relates to Liver. Description: Drug uptake in Wistar rat liver assessed as peonidin 3-glucoside level at 0.67 umol, iv after 1 min by mass spectrometry analysis. In kind it is ADME, organism-based. The note with it: in vivo. An outline of the steps: as §3
The subject of data set [16] is Liver. As to the kind of experiment: Drug uptake in Wistar rat liver assessed as peonidin 3-glucoside level by assuming liver mass was 7 grams at 0.67 umol, iv after 5 mins by mass spectrometry analysis. In kind it is ADME, organism-based. The settings on record: in vivo. The method, boiled down: as §3
Data set [17] concerns Liver. As to the kind of experiment: Drug uptake in Wistar rat liver assessed as peonidin 3-glucoside level at 0.67 umol, iv after 5 mins by mass spectrometry analysis. In kind it is ADME, organism-based. The note with it: in vivo, read-out: Drug uptake. An outline of the steps:
as §3

The subject of data set [18] is Liver. Description: Drug uptake in Wistar rat liver assessed as peonidin 3-glucoside level by assuming liver mass was 7 grams at 0.67 umol, iv after 15 mins by mass spectrometry analysis. The note with it: in vivo, 0.25 h. The data set is classed as ADME, organism-based. The method, boiled down:
as §3

Data set [19] has as its system Liver. Description: Drug uptake in Wistar rat liver assessed as peonidin 3-glucoside level at 0.67 umol, iv after 15 mins by mass spectrometry analysis. In kind it is ADME, organism-based. The note with it: in vivo, 0.25 h. The method, boiled down: as §3
Data set [20] can be described thus: Drug uptake in Wistar rat urine assessed as peonidin 3-glucoside level by assuming plasma volume was 8.8 mL at 0.67 umol, iv after 15 mins by mass spectrometry analysis. The note with it: in vivo, 0.25 h. In kind it is ADME, organism-based. The method, boiled down:
as §1

The nature of data set [21]: Drug uptake in Wistar rat urine assessed as peonidin 3-glucoside level at 0.67 umol, iv after 15 mins by mass spectrometry analysis. In kind it is ADME, organism-based. The settings on record: in vivo, 0.25 h, read-out: Drug uptake. The method, boiled down: as §1
Data set [22] can be described thus: Drug uptake in Wistar rat bile assessed as peonidin 3-glucoside level by assuming plasma volume was 8.8 mL at 0.67 umol, iv after 15 mins by mass spectrometry analysis. The settings on record: in vivo, 0.25 h. In kind it is ADME, organism-based.
Data set [23] is described as follows: Drug uptake in Wistar rat bile assessed as peonidin 3-glucoside level at 0.67 umol, iv after 15 mins by mass spectrometry analysis. The note with it: in vivo, 0.25 h, read-out: Drug uptake. The data set is classed as ADME, organism-based. The method, boiled down:
(§4)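 Cyanidin 3-glucoside in saline was injected into the iliac vein of fasting, anaesthetized rats (0.67 μmol; 76 μM in plasma). Urine and bile were collected to 15 min, and their volumes were measured. Anthocyanin levels were measured by LC-MS and corrected for recovery from spiked standards. Amounts are given per collected volume (n = 9 urine, n = 4 bile).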

The nature of data set [24]: Drug excretion in Wistar rat urine assessed as peonidin 3-glucoside level at 0.67 umol, iv after 15 mins by mass spectrometry analysis. In kind it is ADME, organism-based. The note with it: in vivo, 0.25 h. An outline of the steps: as §4
A short description of data set [25]: Drug excretion in Wistar rat bile assessed as peonidin 3-glucoside level at 0.67 umol, iv after 15 mins by mass spectrometry analysis. In kind it is ADME, organism-based. The settings on record: in vivo, 0.25 h. An outline of the steps:
as §4

The test system of data set [26] is Nucleic Acid. Description: Ratio of drug uptake in urine to kidney in Wistar rat assessed as peonidin 3-glucoside level at 0.67 umol, iv after 15 mins by mass spectrometry analysis. In kind it is ADME, organism-based. The note with it: in vivo, 0.25 h.
Data set [27] has as its system Nucleic Acid. As to the kind of experiment: Ratio of drug uptake in bile to liver in Wistar rat assessed as peonidin 3-glucoside level at 0.67 umol, iv after 15 mins by mass spectrometry analysis. The data set is classed as ADME, organism-based. The note with it: in vivo, 0.25 h.
Data set [28] has as its system Plasma. Description: Drug uptake in Wistar rat plasma assessed as petunidin 3-glucoside level at 0.67 umol, iv after 0.25 mins by tandem mass spectrometry. In kind it is ADME, organism-based. The settings on record: in vivo, 15 s. The method, boiled down: as §1
Data set [29] is described as follows: Drug excretion in Wistar rat urine assessed as petunidin 3-glucoside level at 0.67 umol, iv after 15 mins by mass spectrometry analysis. The data set is classed as ADME, organism-based. The note with it: in vivo, 0.25 h.
Data set [30] deals with Plasma. As to the kind of experiment: Drug uptake in Wistar rat plasma assessed as petunidin 3-glucoside level at 0.67 umol, iv after 1 min by tandem mass spectrometry. In kind it is ADME, organism-based. The note with it: in vivo. An outline of the steps:
as §1

In data set [31] the test system is Kidney. As to the kind of experiment: Drug uptake in Wistar rat kidney assessed as petunidin 3-glucoside level by assuming kidney mass was 2.4 gram at 0.67 umol, iv after 5 mins by tandem mass spectrometry. In kind it is ADME, organism-based. The note with it: in vivo. An outline of the steps: as §2
Data set [32] deals with Kidney. Description: Drug uptake in Wistar rat kidney assessed as petunidin 3-glucoside level at 0.67 umol, iv after 5 mins by tandem mass spectrometry. The settings on record: in vivo, read-out: Drug uptake. The data set is classed as ADME, organism-based.
The subject of data set [33] is Kidney. Description: Drug uptake in Wistar rat kidney assessed as petunidin 3-glucoside level by assuming kidney mass was 2.4 gram at 0.67 umol, iv after 15 mins by tandem mass spectrometry. The data set is classed as ADME, organism-based. The settings on record: in vivo, 0.25 h. The method, boiled down: as §2
The subject of data set [34] is Kidney. Description: Drug uptake in Wistar rat kidney assessed as petunidin 3-glucoside level at 0.67 umol, iv after 15 mins by tandem mass spectrometry. In kind it is ADME, organism-based. The note with it: in vivo, 0.25 h, read-out: Drug uptake. The method, boiled down: as §2
A short description of data set [35]: Ratio of drug uptake in urine to kidney in Wistar rat assessed as petunidin 3-glucoside level at 0.67 umol, iv after 15 mins by mass spectrometry analysis. The note with it: in vivo, 0.25 h.

On to `COc1cc(-c2[o+]c3cc(O)cc(O)c3cc2O[C@@H]2O[C@H](CO)[C@@H](O)[C@H](O)[C@H]2O)ccc1O`, for which the concentration came out at 1.2 µM with Plasma [1]; 0.5 µM in the data set on Plasma [2]; 0.6 µM in the data set on Plasma [3]; 19.2 µM in the data set with Kidney [5]; 41.5 µM with Kidney [7]; 16.1 µM with Kidney [9]. The concentration stood at 20.5 µM with Kidney [11], 4.9 µM with Liver [17], 707 µM in data set [21] and 398 µM in data set [23]. In addition, the Drug uptake in the data set with Kidney [4] worked out at 46 nmol; with Kidney [6], 99.5 nmol; in the data set on Kidney [8], 38.8 nmol; with Kidney [10] it was 49.2 nmol; in the data set on Liver [12], 41.1 nmol; with Liver [13], 5.9 µM. The Drug uptake came to 80.4 nmol with Liver [14]; 11.5 µM with Liver [15]; 34.5 nmol in the data set on Liver [16]; 31.9 nmol in the data set on Liver [18]; 4.6 µM in the data set with Liver [19]; 98.7 nmol in data set [20]. In addition, the Drug uptake in [22] was determined as 58.5 nmol. For the same molecule, the Activity in data set [24] is 14.7%; in [25] it was 8.8%. Besides, the Ratio in the data set on Nucleic Acid [26] is listed as 34.5; in the data set with Nucleic Acid [27] it was 86.5.
In the case of `COc1cc(-c2[o+]c3cc(O)cc(O)c3cc2O[C@@H]2O[C@H](CO)[C@@H](O)[C@H](O)[C@H]2O)cc(O)c1O`, the concentration in the data set with Plasma [28] turned out to be 0.002 µM; with Plasma [30], 0.002 µM; in the data set on Kidney [32], 0.879 µM; in the data set on Kidney [34], 0.966 µM. Besides, the Activity in data set [29] was 0.1%. Further, the Drug uptake in the data set with Kidney [31] worked out at 2210 pmol; with Kidney [33], 2317 pmol. Further, the Ratio in [35] is listed as 4.5.
